Measurements: ChEMBL document CHEMBL4616681, “Discovery of 3-Pyridyl Isoindolin-1-one Derivatives as Potent, Selective, and Orally Active Aldosterone Synthase (CYP11B2) Inhibitors” (J Med Chem, 2020)
Converted amounts (≈) assume the structure as drawn.

How the values were obtained:
[1] = target: T1, Cytochrome P450 11B2, mitochondrial (Homo sapiens, UniProt P19099); experiment: Inhibition of human CYP11B2 expressed in human renal leiomyoblastoma cells harboring FDXR/FDX using 1-deoxycorticosterone as substrate by HTRF assay; assay type: cell-based
T1 sequence (P19099 whole entry): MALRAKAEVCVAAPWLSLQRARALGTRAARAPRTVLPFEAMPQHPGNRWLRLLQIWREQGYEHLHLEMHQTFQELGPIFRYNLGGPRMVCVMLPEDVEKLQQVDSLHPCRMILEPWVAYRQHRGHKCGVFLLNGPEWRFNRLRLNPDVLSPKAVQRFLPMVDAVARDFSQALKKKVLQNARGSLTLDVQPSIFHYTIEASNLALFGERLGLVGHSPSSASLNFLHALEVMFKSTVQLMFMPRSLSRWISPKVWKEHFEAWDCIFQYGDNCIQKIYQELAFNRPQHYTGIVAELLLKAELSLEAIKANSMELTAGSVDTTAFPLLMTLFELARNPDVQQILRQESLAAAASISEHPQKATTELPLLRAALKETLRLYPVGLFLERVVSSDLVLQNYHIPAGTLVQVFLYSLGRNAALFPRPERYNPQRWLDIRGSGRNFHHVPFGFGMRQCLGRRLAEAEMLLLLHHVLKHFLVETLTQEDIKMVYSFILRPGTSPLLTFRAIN
In short: (§1)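 Cells with endogenous FDXR/FDX and no detectable CYP11B activity, stably transfected (CMV promoter, neomycin selection, G-418 400 µg/mL) with CYP11B1 or CYP11B2 of the named species. Assayed in DMEM/F12 with 2.5% charcoal-treated FCS. Substrate 1 µM 11-deoxycorticosterone (B2) or 11-deoxycortisol (B1), 16 hr. Aldosterone or cortisol in supernatant measured by HTRF. IC50 from 4-parameter MMF fit; selectivity factor is the B1/B2 IC50 ratio.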

[2] = Selectivity ratio of IC50 for human CYP11B1 expressed in human renal leiomyoblastoma cells harboring FDXR/FDX to IC50 for human CYP11B2 expressed in human renal leiomyoblastoma cells harboring FDXR/FDX; assay type: cell-based; in short: as §1
[3] = Permeability of the compound measured at 18 hrs by PAMPA; assay type: ADME; conditions: read-out: permeability
In short: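 PAMPA sandwich format. Donor: compound diluted to 150 μM (DMSO <2%) in 0.05 M MOPSO pH 6.5 with 0.5% glycocholic acid. Acceptor: 0.05 M MOPSO pH 6.5. Membrane of 10% egg lecithin with 0.5% cholesterol in dodecane. Donor measured at start; acceptor and donor measured at ~18 hr.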

[4] = Solubility of the compound in phosphate buffer at pH 6.5 shaken for 2 hrs followed by overnight incubation; assay type: physicochemical
In short: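 Lyophilisation solubility assay run in duplicate from 10 mM DMSO stock. DMSO evaporated and residue redissolved in 0.05 M phosphate, pH 6.5. Stirred 1 hr, shaken 2 hr, left overnight, then filtered. Filtrate and a 1/10 dilution analysed by HPLC-UV against a four-point calibration.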

[5] = Inhibition of cynomolgus monkey CYP11B2 expressed in human G401 cells using 1-deoxycorticosterone as substrate by HTRF assay; assay type: cell-based, Macaca fascicularis; conditions: g-401; in short: as §1
[6] = Selectivity ratio of IC50 for cynomolgus monkey CYP11B1 expressed in human G401 cells to IC50 for cynomolgus monkey CYP11B2 expressed in human G401 cells; assay type: cell-based; in short: as §1
[7] = Plasma clearance in Wister-Han rat at 1 mg/kg, iv administered as single dose by LC/MS-MS analysis; assay type: ADME, organism-based; conditions: Wistar-Han
In short: (§2)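 Male Wistar-Han rats, single dose. IV 1 mg/kg, compound at 0.5 mg/mL in NMP:saline 30/70 (v/v). Oral 3 mg/kg, 0.25 mg/mL in 2% Klucel with 0.1% Polysorbate 80. Three rats per time point. Heparinized blood taken at eight (iv) or seven (po) time points, plasma stored at -20 °C. Plasma levels by LC/MS-MS. Non-compartmental analysis.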

[8] = AUC (0 to infinity) in Wister-Han rat at 3 mg/kg, po administered as single dose by LC/MS-MS analysis; assay type: ADME, organism-based; design: dose 3 mg/kg, route oral, time infinity; conditions: Wistar-Han, in vivo; in short: as §2
[9] = Oral bioavailability in Wister-Han rat at 3 mg/kg administered as single dose by LC/MS-MS analysis; assay type: ADME, organism-based; conditions: Wistar-Han, in vivo; in short: as §2
[10] = target: T2, Cytochrome P450 11B1, mitochondrial (Homo sapiens, UniProt P15538); experiment: Inhibition of human CYP11B1 expressed in human renal leiomyoblastoma cells harboring FDXR/FDX using 1-deoxycortisol as substrate by HTRF assay; assay type: ADME, cell-based; in short: as §1
T2 sequence (P15538 whole entry): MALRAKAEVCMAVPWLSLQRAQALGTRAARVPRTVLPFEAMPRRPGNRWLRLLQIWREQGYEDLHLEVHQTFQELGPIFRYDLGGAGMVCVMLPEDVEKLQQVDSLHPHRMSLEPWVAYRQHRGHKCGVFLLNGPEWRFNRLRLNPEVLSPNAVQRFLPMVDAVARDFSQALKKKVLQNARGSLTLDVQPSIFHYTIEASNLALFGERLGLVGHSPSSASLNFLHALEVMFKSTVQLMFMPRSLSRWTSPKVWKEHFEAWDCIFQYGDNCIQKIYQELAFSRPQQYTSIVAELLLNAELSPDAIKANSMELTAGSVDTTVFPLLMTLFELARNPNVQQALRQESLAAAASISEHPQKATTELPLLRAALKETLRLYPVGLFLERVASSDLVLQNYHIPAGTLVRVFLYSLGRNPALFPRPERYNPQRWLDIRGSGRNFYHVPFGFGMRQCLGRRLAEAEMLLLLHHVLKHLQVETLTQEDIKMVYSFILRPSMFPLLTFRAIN

[11] = Intrinsic clearance in human liver microsomes preincubated for 10 mins followed by NADPH regenerating system addition and measured up to 30 mins by LC/MS-MS analysis; assay type: ADME, Microsome; conditions: read-out: CLH
In short: (§3)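 Liver microsomes at 0.5 mg protein/mL in 100 mM potassium phosphate, pH 7.4. Compound preincubated 10 min at 37 °C. Intrinsic clearance scaled using the well-stirred liver model.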

[12] = Intrinsic clearance in mouse liver microsomes preincubated for 10 mins followed by NADPH regenerating system addition and measured up to 30 mins by LC/MS-MS analysis; assay type: ADME, Microsome; in short: as §3
[13] = Octanol-water distribution coefficient, log D of the compound by carrier-mediated distribution system; assay type: physicochemical
Cytochrome P450 3A4 = Cytochrome P450 3A4 (Homo sapiens, UniProt P08684); experiment: Inhibition of CYP3A4 (unknown origin); assay type: ADME
Cytochrome P450 2D6 = Cytochrome P450 2D6 (Homo sapiens, UniProt P10635); experiment: Inhibition of CYP2D6 (unknown origin); assay type: ADME
Cytochrome P450 2C9 = Cytochrome P450 2C9 (Homo sapiens, UniProt P11712); experiment: Inhibition of CYP2C9 (unknown origin); assay type: ADME
[14] = Intrinsic clearance in rat liver microsomes preincubated for 10 mins followed by NADPH regenerating system addition and measured up to 30 mins by LC/MS-MS analysis; assay type: ADME, Microsome; in short: as §3

Chain of Cytochrome P450 2D6 (P10635 whole entry): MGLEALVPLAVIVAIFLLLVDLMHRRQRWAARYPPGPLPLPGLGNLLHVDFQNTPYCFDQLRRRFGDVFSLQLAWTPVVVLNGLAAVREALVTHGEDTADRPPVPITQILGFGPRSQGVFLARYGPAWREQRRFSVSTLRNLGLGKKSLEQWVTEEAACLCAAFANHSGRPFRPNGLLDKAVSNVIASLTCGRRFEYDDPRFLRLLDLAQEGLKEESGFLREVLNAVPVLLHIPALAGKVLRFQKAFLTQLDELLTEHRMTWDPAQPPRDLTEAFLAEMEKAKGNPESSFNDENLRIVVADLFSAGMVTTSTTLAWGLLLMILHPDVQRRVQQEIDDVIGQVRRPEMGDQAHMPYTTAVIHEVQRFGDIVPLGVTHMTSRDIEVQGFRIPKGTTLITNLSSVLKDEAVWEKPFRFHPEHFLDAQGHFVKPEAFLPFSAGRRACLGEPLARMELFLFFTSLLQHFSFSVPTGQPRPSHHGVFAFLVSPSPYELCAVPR
Chain of Cytochrome P450 2C9 (P11712 whole entry): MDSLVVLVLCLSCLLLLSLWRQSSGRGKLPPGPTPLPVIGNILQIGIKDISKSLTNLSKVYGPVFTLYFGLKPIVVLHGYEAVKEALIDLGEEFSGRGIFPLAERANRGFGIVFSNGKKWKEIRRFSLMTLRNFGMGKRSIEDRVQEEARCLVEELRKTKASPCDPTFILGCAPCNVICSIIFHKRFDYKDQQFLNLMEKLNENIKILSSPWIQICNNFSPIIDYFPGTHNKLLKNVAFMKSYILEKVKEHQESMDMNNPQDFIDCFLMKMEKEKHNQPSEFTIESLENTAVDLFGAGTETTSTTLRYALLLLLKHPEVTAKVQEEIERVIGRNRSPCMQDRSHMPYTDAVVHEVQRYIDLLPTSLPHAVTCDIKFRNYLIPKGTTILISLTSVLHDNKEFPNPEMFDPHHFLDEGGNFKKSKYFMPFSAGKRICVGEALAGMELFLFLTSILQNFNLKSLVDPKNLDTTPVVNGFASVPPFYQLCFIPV
Chain of Cytochrome P450 3A4 (P08684 whole entry): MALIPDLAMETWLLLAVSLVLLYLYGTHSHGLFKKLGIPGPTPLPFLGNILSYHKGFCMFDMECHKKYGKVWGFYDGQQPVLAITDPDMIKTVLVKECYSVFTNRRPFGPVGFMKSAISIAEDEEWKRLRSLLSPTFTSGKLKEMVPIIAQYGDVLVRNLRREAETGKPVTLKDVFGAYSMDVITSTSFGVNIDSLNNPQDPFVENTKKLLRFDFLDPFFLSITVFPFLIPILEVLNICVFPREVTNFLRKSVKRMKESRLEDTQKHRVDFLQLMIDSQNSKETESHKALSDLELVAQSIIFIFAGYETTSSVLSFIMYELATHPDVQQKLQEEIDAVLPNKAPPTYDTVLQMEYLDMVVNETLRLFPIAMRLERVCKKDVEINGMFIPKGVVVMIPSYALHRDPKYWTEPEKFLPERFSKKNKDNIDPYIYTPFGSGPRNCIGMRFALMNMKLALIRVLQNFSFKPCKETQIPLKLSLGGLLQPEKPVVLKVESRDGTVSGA

| Structure (SMILES) | IC50 [1] [nM] | Papp at 18 h [3] [×10⁻⁶ cm/s] | solubility at 2 h [4] [µg/mL] | IC50 [5] [nM] | clearance [7] [mL/min/kg] | AUC(0-inf) [8] [ng·h/mL] | bioavailability [9] [%] | IC50 [10] [nM] | predicted hepatic clearance [11] [mL/min/kg] | predicted hepatic clearance (CLH) [12] [mL/min/kg] | logD [13] | IC50 (Cytochrome P450 3A4) [nM] | IC50 (Cytochrome P450 2D6) [nM] | IC50 (Cytochrome P450 2C9) [nM] | predicted hepatic clearance (CLH) [14] [mL/min/kg] | Ratio IC50 [2] | Ratio IC50 [6] |
| --- | --- | --- | --- | --- | --- | --- | --- | --- | --- | --- | --- | --- | --- | --- | --- | --- | --- |
| CCC(=O)N[C@@H]1CCCc2c1cncc2N1Cc2cc(Cl)ccc2C1=O | 28 | 3.63 | > 460 | – | – | – | – | 5210 | < 3.5 | < 20.2 | 2.14 | – | – | – | – | 186 | – |
| CCS(=O)(=O)N1CCC(c2cncc(N3C(=O)c4ccc(Cl)cc4C3(C)C)c2)CC1 | 3 | 4.01 | 39 (≈ 87.1 µM) | 0.4 | 29.7 | 1460 | 87 | – | – | – | – | – | – | – | 35.1 | 106 | 430 |
| CC1CN(c2cccnc2)C(=O)c2ccc(Cl)cc21 (centres undefined) | 164 | – | – | – | – | – | – | 2590 | 6.6 | 45 | – | > 50000 | > 50000 | > 50000 | – | 16 | – |
| CC1(C)c2cc(Cl)ccc2C(=O)N1c1cncc(N2CCN(S(C)(=O)=O)CC2)c1 | 2 | 6.03 | 91 (≈ 209 µM) | 0.2 | 16.6 | 1640 | 54 | – | – | – | – | – | – | – | 16.8 | 146 | 170 |
| CC1Cc2cc(Cl)ccc2C(=O)N1c1cccnc1 (centres undefined) | 761 | – | – | – | – | – | – | > 10000 | – | – | – | > 50000 | > 50000 | > 50000 | – | > 13 | – |

The next lines start with results.

| IC50 [1] [nM] | Papp at 18 h [3] [×10⁻⁶ cm/s] | solubility at 2 h [4] [µg/mL] | IC50 [5] [nM] | clearance [7] [mL/min/kg] | AUC(0-inf) [8] [ng·h/mL] | bioavailability [9] [%] | IC50 [10] [nM] | predicted hepatic clearance [11] [mL/min/kg] | predicted hepatic clearance (CLH) [12] [mL/min/kg] | logD [13] | IC50 (Cytochrome P450 3A4) [nM] | IC50 (Cytochrome P450 2D6) [nM] | IC50 (Cytochrome P450 2C9) [nM] | predicted hepatic clearance (CLH) [14] [mL/min/kg] | Structure (SMILES) | Ratio IC50 [2] | Ratio IC50 [6] |
| --- | --- | --- | --- | --- | --- | --- | --- | --- | --- | --- | --- | --- | --- | --- | --- | --- | --- |
| 5 | 3.32 | 20 (≈ 41.4 µM) | 0.5 | 3.1 | 10800 | 58 | – | – | – | – | – | – | – | – | CC1(C)c2cc(Cl)ccc2C(=O)N1c1cncc(OC2CN(C(=O)c3ncccc3Cl)C2)c1 | 174 | 1120 |
| 1540 | – | – | – | – | – | – | > 10000 | – | – | – | > 50000 | > 50000 | > 50000 | – | CC1(C)CN(c2cccnc2)C(=O)c2ccc(Cl)cc21 | > 7 | – |
| 61 | – | – | – | – | – | – | 5000 | < 3.5 | < 20.2 | 2.25 | – | – | – | – | O=C1c2ccc(Cl)cc2CCN1c1cccnc1 | 82 | – |
| 179 | – | – | – | – | – | – | 10700 | 12.8 | 76.5 | 2.52 | – | – | – | – | O=C1c2ccc(Cl)cc2CN1c1cccnc1 | 60 | – |
